From ChEMBL document CHEMBL1123171, “Synthesis of delta 3-1-methylene-1-carbacephems” (1986)
Values after ≈ are worked out from the molar mass of the structure shown.

How the values were obtained:
Bacillus subtilis = test: In vitro antibacterial activity against B. subtilis( NCTC 8236); format: functional
Method in brief: (§1)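 Agar dilution MIC in diagnostic sensitivity test agar; inoculum 10^5–10^6 cfu/spot applied with a multipoint inoculator. Test compounds were racemic, so reported values are corrected: only one-half of the observed MIC is taken.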

Escherichia coli = test: In vitro antibacterial activity against Escherichia coli (ESS); format: functional; method in brief: as §1
Staphylococcus aureus = test: Compound was tested in vitro for the antibacterial activity against Staphylococcus aureus (ATCC 6538P); format: functional; method in brief: as §1
[1] = tested on: Sarcina lutea (ATCC 9341); test: In vitro antibacterial activity against Sarcina lutea (ATCC 9341)

Structure (SMILES)	MIC (Bacillus subtilis)	MIC (Escherichia coli)	MIC (Staphylococcus aureus)	MIC [1]
C=C1C2[C@H](NC(=O)COc3ccccc3)C(=O)N2C(C(=O)O)=CC1(C)C (some centres not stated)	1.5 µg/mL (≈ 4.21 µM)	1.5 µg/mL (≈ 4.21 µM)	4 µg/mL (≈ 11.2 µM)	2 µg/mL (≈ 5.61 µM)
C=C1C2[C@H](NC(=O)C(N)c3ccccc3)C(=O)N2C(C(=O)O)=CC1(C)C (some centres not stated)	1.5 µg/mL (≈ 4.22 µM)	5 µg/mL (≈ 14.1 µM)	8 µg/mL (≈ 22.5 µM)	0.12 µg/mL (≈ 0.338 µM)
CC1=C(C(=O)O)N2C(=O)[C@@H](NC(=O)[C@H](N)c3ccccc3)[C@H]2SC1 [CEPHALEXIN ANHYDROUS]	1 µg/mL (≈ 2.88 µM)	1 µg/mL (≈ 2.88 µM)	0.3 µg/mL (≈ 0.864 µM)	0.03 µg/mL (≈ 0.0864 µM)
